We go through one compound from ChEMBL document CHEMBL2176997, “Salicylanilide inhibitors of Toxoplasma gondii” (J Med Chem, 2012).

Converted amounts (≈) assume the structure as drawn. The source made the active and inactive calls. The calls are words filed in the database; no cut-off is given here. Bounds are passed on as bounds.

The subject of data set [1] is Toxoplasma gondii. In words: Parasitostatic activity against Toxoplasma gondii RH tachyzoites expressing yellow fluorescent protein infected in HFF cells at 1 uM administered for 4 days followed by compound wash out measured on day 11 relative to untreated control. The format is functional, organism-based. In outline: (§1)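 RH-YFP tachyzoites grown in HFF cells were exposed to 1 µM compound under set schedules: 4 days of treatment then removal, or 10 days of treatment then removal. Parasite burden was followed over time as YFP fluorescence (excitation 514 nm, emission 540 nm, bottom read) and compared with untreated infected controls.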

The subject of another data set is HFF. In words: Cytotoxicity against HFF cells assessed as survival by WST1 assay. To be noted: human. The format is cell-based. In outline:
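Confluent HFF cells were treated with compounds at the concentrations used in the challenge assays. On the final day WST-1 reagent was added, followed by 1 h incubation in the dark at 37°C and absorbance reading at 420 nm.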

The subject of data set [2] is Plasmodium falciparum. In words: Selectivity ratio of IC50 for chloroquine-resistant Plasmodium falciparum TM91-C235 to IC50 for chloroquine-sensitive Plasmodium falciparum D6. Format: functional.
Data set [3] has as its system Toxoplasma gondii. In words: Antiapicomplexan activity against Toxoplasma gondii RH tachyzoites expressing yellow fluorescent protein infected in HFF cells after 72 hrs by fluorescence assay. The format is functional, organism-based. In outline: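 Confluent HFF monolayers in IMDM-C (10% FBS) infected with 3,500 RH-YFP tachyzoites per well. Compounds were added 1 h later from 10 mM DMSO stocks, final DMSO ≤0.1%. Pyrimethamine/sulfadiazine and 0.1% DMSO served as controls. After 72 h YFP fluorescence was read (ex 514, em 540 nm, bottom optics), giving MIC50/MIC90 ranges. Plates held at 33°C or 37°C, 5% CO2.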

Data set [4] has as its system Toxoplasma gondii. Put plainly: Antiapicomplexan activity against Toxoplasma gondii THdhxgTRP tachyzoites harboring insertional mutation assessed as growth inhibition after 6 weeks. Format: functional, organism-based.
For data set [5], the system named is Toxoplasma gondii. In words: Antiapicomplexan activity against Toxoplasma gondii RH tachyzoites expressing yellow fluorescent protein infected in HFF cells assessed as parasite growth inhibition at 1 uM administered for 25 days followed by compound wash out. The format is functional, organism-based.
In data set [6] the test system is Plasmodium falciparum. In words: Antiapicomplexan activity against chloroquine-resistant Plasmodium falciparum TM91-C235 assessed as growth inhibition after 72 hrs by MSF assay. Format: functional, organism-based. As to conditions: TM91-C235, 72 h. In outline: (§2)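 P. falciparum D6 or TM91-C235, late-ring/early-trophozoite stage, cultured at 0.3% parasitemia and 2% hematocrit on predosed plates. Twelve two-fold dilutions spanned 0.5–10000 ng/ml final, in quadruplicate, with chloroquine control. Incubation 72 h at 37°C under 5% CO2/5% O2/90% N2. Lysis buffer with SYBR Green I (10x final) was added, then 24 h dark at room temperature. IC50 from fluorescence by sigmoidal variable-slope regression.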

For data set [7], the system named is Toxoplasma gondii. Put plainly: Antiapicomplexan activity against Toxoplasma gondii RH tachyzoites infected in HFF cells assessed as [3H]-uracil incorporation after 24 hrs by scintillation luminescence counter. Format: functional. In outline: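 Confluent HFF monolayers in IMDM-C (10% FBS) infected with 3,500 needle-released tachyzoites per well. Compounds from 10 mM DMSO stocks, diluted in medium (final DMSO ≤0.1%), were added 1 h after infection, with 0.1% DMSO as vehicle control. [3H]-uracil (25 µL of 0.1 mCi/mL) was added 24 h before harvest onto glass-fibre filters and counted by scintillation. Cultures were kept at 33°C or 37°C, 5% CO2.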

For data set [8], the system named is Plasmodium falciparum. In words: Antiapicomplexan activity against chloroquine-sensitive Plasmodium falciparum D6 assessed as growth inhibition after 72 hrs by MSF assay. The format is functional, organism-based. As to conditions: D6, 72 h. In outline:
as §2

Data set [9] deals with Toxoplasma gondii. Put plainly: Parasitostatic activity against Toxoplasma gondii RH tachyzoites expressing yellow fluorescent protein infected in HFF cells at 1 uM administered for 10 days followed by compound wash out measured on day 17. The format is functional, organism-based. The method in brief: as §1

Broadly, the IC50 is the point on the concentration scale where inhibition reaches its midpoint. As a reminder, the IC90 is the concentration at which the effect reaches the 90% level. The low end stands for an effect from little substance, the high end for a need for much substance. As usually defined, the MIC50 is the lowest concentration that inhibits either 50% of growth or 50% of the strains tested, depending on the study. Broadly, the MIC90 is the lowest concentration that inhibits either 90% of growth or 90% of the strains tested, depending on the study. For the compound `CC(C)(C)c1cccc(NC(=O)c2cc(Cl)ccc2O)c1`, the outcome in the data set on Toxoplasma gondii [1] and with Toxoplasma gondii [9] was inactive. In addition, in the data set with HFF, the Activity was > 1000 nM. Besides, in the data set with Plasmodium falciparum [2], the “Ratio IC50” value came out at 2. The half-inhibitory concentration (IC50) in the data set on Toxoplasma gondii [3] is 8 nM; in the data set on Plasmodium falciparum [6] it was > 6500 nM; with Plasmodium falciparum [8], 3100 nM. Besides, the IC90 with Toxoplasma gondii [3] came out at 16 nM. For the same compound, the “growth inhibition (GI)” value in the data set with Toxoplasma gondii [4] and in the data set with Toxoplasma gondii [5] was “Active” throughout. The MIC50 in the data set on Toxoplasma gondii [7] came out at 0.008 µM (≈ 2.43 ng/mL). Besides, the MIC90 with Toxoplasma gondii [7] turned out to be 0.016 µM (≈ 4.86 ng/mL).
